In ChEMBL document CHEMBL1629574, “Novel chimeric beta-lactamase CTX-M-64, a hybrid of CTX-M-15-like and CTX-M-14 beta-lactamases, found in a Shigella sonnei strain resistant to various oxyimino-cephalosporins, including ceftazidime” (Antimicrob Agents Chemother, 2009) one finds MIC data, which are given here for 5 compounds.

≈ marks a conversion by molar mass, not a printed value. Some results are limits rather than exact numbers.

One assay deals with Shigella sonnei. In words: Antimicrobial activity against Shigella sonnei UIH-1 expressing beta-lactamase CTX-M-64 by broth microdilution method. Format: functional.
Conditions: not given
The method, boiled down: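 MICs determined by CLSI broth microdilution on an automated panel system. […] Susceptibility categories assigned by CLSI criteria.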
In general terms: In broth dilution the organism is exposed to a series of concentrations in liquid medium.
One may read the MIC as the smallest concentration in the dilution series that meets the test's criterion for growth inhibition. As for `CO[C@@]1(NC(=O)CSCC#N)C(=O)N2C(C(=O)O)=C(CSc3nnnn3C)CS[C@@H]21` [CEFMETAZOLE], the MIC entry was “<=0.5 ug ml-1”.

Still in this assay, the particulars now being: Shigella sonnei, UIH-1; read-out: MIC.
On to `N[C@@H](C(=O)N[C@@H]1C(=O)N2C(C(=O)O)=C(Cl)CS[C@H]12)c1ccccc1` [CEFACLOR ANHYDROUS], for which the MIC was > 16 µg/mL.

`CO[C@@]1(NC(=O)C2SC(=C(C(N)=O)C(=O)O)S2)C(=O)N2C(C(=O)O)=C(CSc3nnnn3C)CS[C@@H]21` (stereo not given in full) [CEFOTETAN]: the MIC was ≤ 0.5 µg/mL.

In the case of `CO/N=C(\C(=O)N[C@@H]1C(=O)N2C(C(=O)[O-])=C(C[n+]3ccn4ncccc43)CS[C@H]12)c1nsc(N)n1` [CEFOZOPRAN], the MIC was > 16 µg/mL.

As to `C[C@@H](O)[C@H]1C(=O)N2C(C(=O)O)=C(S[C@@H]3CN[C@H](C(=O)N(C)C)C3)[C@H](C)[C@H]12` [MEROPENEM], the MIC was ≤ 0.5 µg/mL.

A further assay deals with Escherichia coli. As to the kind of experiment: Antimicrobial activity against rifampicin-resistant Escherichia coli X1037 transconjugant by broth microdilution method. It counts as functional.
Conditions: not given
Take `N[C@@H](C(=O)N[C@@H]1C(=O)N2C(C(=O)O)=C(Cl)CS[C@H]12)c1ccccc1` [CEFACLOR ANHYDROUS]: the MIC was > 16 µg/mL.

As to `CO[C@@]1(NC(=O)C2SC(=C(C(N)=O)C(=O)O)S2)C(=O)N2C(C(=O)O)=C(CSc3nnnn3C)CS[C@@H]21` (stereo not given in full) [CEFOTETAN], the MIC is ≤ 0.5 µg/mL.

In the case of `CO/N=C(\C(=O)N[C@@H]1C(=O)N2C(C(=O)[O-])=C(C[n+]3ccn4ncccc43)CS[C@H]12)c1nsc(N)n1` [CEFOZOPRAN], the MIC is > 16 µg/mL.

As for `CO[C@@]1(NC(=O)CSCC#N)C(=O)N2C(C(=O)O)=C(CSc3nnnn3C)CS[C@@H]21` [CEFMETAZOLE], the minimum inhibitory concentration (MIC) is 1 µg/mL (≈ 2.12 µM).

Turning to `C[C@@H](O)[C@H]1C(=O)N2C(C(=O)O)=C(S[C@@H]3CN[C@H](C(=O)N(C)C)C3)[C@H](C)[C@H]12` [MEROPENEM], the MIC is ≤ 0.5 µg/mL.

A further assay relates to Escherichia coli. In words: Antimicrobial activity against Escherichia coli XL-1 Blue transconjugant harboring beta-lactamase CTX-M-64 by broth microdilution method. The following applies: Escherichia coli, XL-1 Blue; read-out: MIC. Format: functional.
On to `N[C@@H](C(=O)N[C@@H]1C(=O)N2C(C(=O)O)=C(Cl)CS[C@H]12)c1ccccc1` [CEFACLOR ANHYDROUS], for which the MIC is > 16 µg/mL.

In the case of `CO[C@@]1(NC(=O)C2SC(=C(C(N)=O)C(=O)O)S2)C(=O)N2C(C(=O)O)=C(CSc3nnnn3C)CS[C@@H]21` (stereo not given in full) [CEFOTETAN], the MIC is 8 µg/mL (≈ 13.9 µM).

Consider `CO/N=C(\C(=O)N[C@@H]1C(=O)N2C(C(=O)[O-])=C(C[n+]3ccn4ncccc43)CS[C@H]12)c1nsc(N)n1` [CEFOZOPRAN], for which the MIC is > 16 µg/mL.

Consider `CO[C@@]1(NC(=O)CSCC#N)C(=O)N2C(C(=O)O)=C(CSc3nnnn3C)CS[C@@H]21` [CEFMETAZOLE], for which the minimal inhibitory concentration (MIC) worked out at 1 µg/mL (≈ 2.12 µM).

For `C[C@@H](O)[C@H]1C(=O)N2C(C(=O)O)=C(S[C@@H]3CN[C@H](C(=O)N(C)C)C3)[C@H](C)[C@H]12` [MEROPENEM], the MIC was ≤ 0.5 µg/mL.

The next assay concerns Escherichia coli. As to the kind of experiment: Antimicrobial activity against Escherichia coli XL-1 Blue harboring plasmid CL1920 by broth microdilution method. It counts as functional.
Conditions: not given
Regarding `N[C@@H](C(=O)N[C@@H]1C(=O)N2C(C(=O)O)=C(Cl)CS[C@H]12)c1ccccc1` [CEFACLOR ANHYDROUS], the MIC is ≤ 2 µg/mL.

As for `CO[C@@]1(NC(=O)C2SC(=C(C(N)=O)C(=O)O)S2)C(=O)N2C(C(=O)O)=C(CSc3nnnn3C)CS[C@@H]21` (stereo not given in full) [CEFOTETAN], the MIC was ≤ 0.5 µg/mL.

In the case of `CO/N=C(\C(=O)N[C@@H]1C(=O)N2C(C(=O)[O-])=C(C[n+]3ccn4ncccc43)CS[C@H]12)c1nsc(N)n1` [CEFOZOPRAN], the MIC was ≤ 1 µg/mL.

In turn, `CO[C@@]1(NC(=O)CSCC#N)C(=O)N2C(C(=O)O)=C(CSc3nnnn3C)CS[C@@H]21` [CEFMETAZOLE] yielded an MIC of 1 µg/mL (≈ 2.12 µM).

`C[C@@H](O)[C@H]1C(=O)N2C(C(=O)O)=C(S[C@@H]3CN[C@H](C(=O)N(C)C)C3)[C@H](C)[C@H]12` [MEROPENEM]: the MIC is ≤ 0.5 µg/mL.

A further assay relates to Escherichia coli. In words: Antimicrobial activity against rifampicin-resistant Escherichia coli X1037 by broth microdilution method.
Conditions: not given
Format: functional.
Regarding `N[C@@H](C(=O)N[C@@H]1C(=O)N2C(C(=O)O)=C(Cl)CS[C@H]12)c1ccccc1` [CEFACLOR ANHYDROUS], the MIC was ≤ 2 µg/mL.

With `CO[C@@]1(NC(=O)C2SC(=C(C(N)=O)C(=O)O)S2)C(=O)N2C(C(=O)O)=C(CSc3nnnn3C)CS[C@@H]21` (stereo not given in full) [CEFOTETAN], the MIC is ≤ 0.5 µg/mL.

In the case of `CO/N=C(\C(=O)N[C@@H]1C(=O)N2C(C(=O)[O-])=C(C[n+]3ccn4ncccc43)CS[C@H]12)c1nsc(N)n1` [CEFOZOPRAN], the MIC was ≤ 1 µg/mL.

As for `CO[C@@]1(NC(=O)CSCC#N)C(=O)N2C(C(=O)O)=C(CSc3nnnn3C)CS[C@@H]21` [CEFMETAZOLE], the MIC is ≤ 0.5 µg/mL.

Turning to `C[C@@H](O)[C@H]1C(=O)N2C(C(=O)O)=C(S[C@@H]3CN[C@H](C(=O)N(C)C)C3)[C@H](C)[C@H]12` [MEROPENEM], the MIC is ≤ 0.5 µg/mL.
